# Reference: paper PMC13170702 (Nuclear medicine and biology, 2025)
# Assay: organ radiation dose estimates, OLINDA 2.0, ICRP-103
# Format: in vivo, human
# In short: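 Whole-body PET-MR ran as nine scans to 214 min. Organ VOIs were drawn in AMIDE, giving decay-corrected %IA per VOI; remainder = whole body minus measured organs. TIACs came from the EXM exponential model (OLINDA 1.1). Per-participant organ doses were computed in OLINDA 2.0 with 73 kg adult male or 60 kg female models. Effective dose (mSv) = organ absorbed doses × ICRP-103 tissue weighting factors.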
structure (smiles),measurement,setting,value
"COC(=O)[C@@H](N)CC(=O)Nc1ccc2c(c1)Cc1cc([18F])ccc1-2 [[^18F]RP-115, methyl N^4-(7-[^18F]fluoro-9H-fluoren-2-yl)asparaginate]","Estimated dose, Thyroid","Female n=4, mean±SD",0.0239±0.0171 mGy/MBq
same,"Estimated dose, Urinary bladder wall","Female n=4, mean±SD",0.0516±0.0371 mGy/MBq
same,"Estimated dose, Uterus","Female n=4, mean±SD",0.0573±0.0514 mGy/MBq
same,Effective dose (whole body),M1 (326 MBq),6.65 mSv
same,"Estimated absorbed dose, Adrenals",M1 (326 MBq),13.5 mGy
same,"Estimated absorbed dose, Brain",M1 (326 MBq),5.47 mGy
same,"Estimated absorbed dose, Colon, left",M1 (326 MBq),5.63 mGy
same,"Estimated absorbed dose, Colon, right",M1 (326 MBq),4.95 mGy
same,"Estimated absorbed dose, Esophagus",M1 (326 MBq),5.18 mGy
same,"Estimated absorbed dose, Eyes",M1 (326 MBq),2.26 mGy
same,"Estimated absorbed dose, Gallbladder wall",M1 (326 MBq),10.3 mGy
same,"Estimated absorbed dose, Heart wall",M1 (326 MBq),9.25 mGy
same,"Estimated absorbed dose, Kidneys",M1 (326 MBq),70.7 mGy
same,"Estimated absorbed dose, Liver",M1 (326 MBq),17.5 mGy
same,"Estimated absorbed dose, Lungs",M1 (326 MBq),17.0 mGy
same,"Estimated absorbed dose, Osteogenic cells",M1 (326 MBq),2.80 mGy
same,"Estimated absorbed dose, Pancreas",M1 (326 MBq),5.93 mGy
same,"Estimated absorbed dose, Prostate",M1 (326 MBq),3.21 mGy
same,"Estimated absorbed dose, Rectum",M1 (326 MBq),3.35 mGy
same,"Estimated absorbed dose, Red marrow",M1 (326 MBq),3.48 mGy
same,"Estimated absorbed dose, Salivary glands",M1 (326 MBq),2.64 mGy
same,"Estimated absorbed dose, Small intestine",M1 (326 MBq),17.2 mGy
same,"Estimated absorbed dose, Spleen",M1 (326 MBq),24.9 mGy
same,"Estimated absorbed dose, Stomach wall",M1 (326 MBq),5.27 mGy
same,"Estimated absorbed dose, Testes",M1 (326 MBq),2.11 mGy
same,"Estimated absorbed dose, Thymus",M1 (326 MBq),14.7 mGy
same,"Estimated absorbed dose, Thyroid",M1 (326 MBq),4.36 mGy
same,"Estimated absorbed dose, Urinary bladder wall",M1 (326 MBq),3.68 mGy
same,Effective dose (whole body),M2 (289 MBq),4.65 mSv
same,"Estimated absorbed dose, Adrenals",M2 (289 MBq),12.3 mGy
same,"Estimated absorbed dose, Brain",M2 (289 MBq),2.94 mGy
same,"Estimated absorbed dose, Colon, left",M2 (289 MBq),5.05 mGy
same,"Estimated absorbed dose, Colon, right",M2 (289 MBq),4.10 mGy
same,"Estimated absorbed dose, Esophagus",M2 (289 MBq),4.39 mGy
same,"Estimated absorbed dose, Eyes",M2 (289 MBq),1.91 mGy
same,"Estimated absorbed dose, Gallbladder wall",M2 (289 MBq),6.09 mGy
same,"Estimated absorbed dose, Heart wall",M2 (289 MBq),33.5 mGy
same,"Estimated absorbed dose, Kidneys",M2 (289 MBq),74.2 mGy
same,"Estimated absorbed dose, Liver",M2 (289 MBq),10.1 mGy
same,"Estimated absorbed dose, Lungs",M2 (289 MBq),2.65 mGy
same,"Estimated absorbed dose, Osteogenic cells",M2 (289 MBq),2.33 mGy
same,"Estimated absorbed dose, Pancreas",M2 (289 MBq),44.4 mGy
same,"Estimated absorbed dose, Prostate",M2 (289 MBq),2.91 mGy
same,"Estimated absorbed dose, Rectum",M2 (289 MBq),2.77 mGy
same,"Estimated absorbed dose, Red marrow",M2 (289 MBq),2.76 mGy
same,"Estimated absorbed dose, Salivary glands",M2 (289 MBq),2.20 mGy
same,"Estimated absorbed dose, Small intestine",M2 (289 MBq),4.04 mGy
same,"Estimated absorbed dose, Spleen",M2 (289 MBq),9.84 mGy
same,"Estimated absorbed dose, Stomach wall",M2 (289 MBq),5.89 mGy
same,"Estimated absorbed dose, Testes",M2 (289 MBq),2.02 mGy
same,"Estimated absorbed dose, Thymus",M2 (289 MBq),5.86 mGy
same,"Estimated absorbed dose, Thyroid",M2 (289 MBq),2.40 mGy
same,"Estimated absorbed dose, Urinary bladder wall",M2 (289 MBq),4.70 mGy
same,Effective dose (whole body),M3 (70.3 MBq),1.25 mSv
same,"Estimated absorbed dose, Adrenals",M3 (70.3 MBq),2.34 mGy
same,"Estimated absorbed dose, Brain",M3 (70.3 MBq),0.810 mGy
same,"Estimated absorbed dose, Colon, left",M3 (70.3 MBq),0.970 mGy
same,"Estimated absorbed dose, Colon, right",M3 (70.3 MBq),0.900 mGy
same,"Estimated absorbed dose, Esophagus",M3 (70.3 MBq),1.00 mGy
same,"Estimated absorbed dose, Eyes",M3 (70.3 MBq),0.450 mGy
same,"Estimated absorbed dose, Gallbladder wall",M3 (70.3 MBq),1.53 mGy
same,"Estimated absorbed dose, Heart wall",M3 (70.3 MBq),1.84 mGy
same,"Estimated absorbed dose, Kidneys",M3 (70.3 MBq),12.4 mGy
same,"Estimated absorbed dose, Liver",M3 (70.3 MBq),2.85 mGy
same,"Estimated absorbed dose, Lungs",M3 (70.3 MBq),3.35 mGy
same,"Estimated absorbed dose, Osteogenic cells",M3 (70.3 MBq),0.557 mGy
same,"Estimated absorbed dose, Pancreas",M3 (70.3 MBq),1.15 mGy
same,"Estimated absorbed dose, Prostate",M3 (70.3 MBq),0.724 mGy
same,"Estimated absorbed dose, Rectum",M3 (70.3 MBq),0.702 mGy
same,"Estimated absorbed dose, Red marrow",M3 (70.3 MBq),0.692 mGy
same,"Estimated absorbed dose, Salivary glands",M3 (70.3 MBq),0.536 mGy
same,"Estimated absorbed dose, Small intestine",M3 (70.3 MBq),1.93 mGy
same,"Estimated absorbed dose, Spleen",M3 (70.3 MBq),2.65 mGy
same,"Estimated absorbed dose, Stomach wall",M3 (70.3 MBq),0.984 mGy
same,"Estimated absorbed dose, Testes",M3 (70.3 MBq),0.477 mGy
same,"Estimated absorbed dose, Thymus",M3 (70.3 MBq),1.58 mGy
same,"Estimated absorbed dose, Thyroid",M3 (70.3 MBq),0.830 mGy
same,"Estimated absorbed dose, Urinary bladder wall",M3 (70.3 MBq),2.00 mGy
same,Effective dose (whole body),M4 (153 MBq),2.62 mSv
same,"Estimated absorbed dose, Adrenals",M4 (153 MBq),5.67 mGy
same,"Estimated absorbed dose, Brain",M4 (153 MBq),2.17 mGy
same,"Estimated absorbed dose, Colon, left",M4 (153 MBq),2.46 mGy
same,"Estimated absorbed dose, Colon, right",M4 (153 MBq),2.15 mGy
same,"Estimated absorbed dose, Esophagus",M4 (153 MBq),2.06 mGy
same,"Estimated absorbed dose, Eyes",M4 (153 MBq),1.08 mGy
same,"Estimated absorbed dose, Gallbladder wall",M4 (153 MBq),3.76 mGy
same,"Estimated absorbed dose, Heart wall",M4 (153 MBq),3.73 mGy
same,"Estimated absorbed dose, Kidneys",M4 (153 MBq),31.2 mGy
same,"Estimated absorbed dose, Liver",M4 (153 MBq),5.85 mGy
same,"Estimated absorbed dose, Lungs",M4 (153 MBq),5.53 mGy
same,"Estimated absorbed dose, Osteogenic cells",M4 (153 MBq),1.28 mGy
same,"Estimated absorbed dose, Pancreas",M4 (153 MBq),3.39 mGy
same,"Estimated absorbed dose, Prostate",M4 (153 MBq),1.60 mGy
same,"Estimated absorbed dose, Rectum",M4 (153 MBq),1.64 mGy
same,"Estimated absorbed dose, Red marrow",M4 (153 MBq),1.54 mGy
same,"Estimated absorbed dose, Salivary glands",M4 (153 MBq),1.26 mGy
same,"Estimated absorbed dose, Small intestine",M4 (153 MBq),6.45 mGy
same,"Estimated absorbed dose, Spleen",M4 (153 MBq),8.39 mGy
same,"Estimated absorbed dose, Stomach wall",M4 (153 MBq),2.22 mGy
same,"Estimated absorbed dose, Testes",M4 (153 MBq),1.09 mGy
same,"Estimated absorbed dose, Thymus",M4 (153 MBq),5.87 mGy
same,"Estimated absorbed dose, Thyroid",M4 (153 MBq),2.28 mGy
same,"Estimated absorbed dose, Urinary bladder wall",M4 (153 MBq),2.61 mGy
same,Effective dose (whole body),"Male n=4, mean±SD",0.0179±0.0018 mSv/MBq
same,"Estimated dose, Adrenals","Male n=4, mean±SD",0.0386±0.0043 mGy/MBq
same,"Estimated dose, Brain","Male n=4, mean±SD",0.0132±0.0029 mGy/MBq
same,"Estimated dose, Esophagus","Male n=4, mean±SD",0.0147±0.0011 mGy/MBq
same,"Estimated dose, Eyes","Male n=4, mean±SD",0.00678±0.00029 mGy/MBq
same,"Estimated dose, Gallbladder wall","Male n=4, mean±SD",0.0248±0.0048 mGy/MBq
same,"Estimated dose, Heart wall","Male n=4, mean±SD",0.0488±0.0449 mGy/MBq
same,"Estimated dose, Kidneys","Male n=4, mean±SD",0.214±0.034 mGy/MBq
same,"Estimated dose, Left colon","Male n=4, mean±SD",0.0162±0.0017 mGy/MBq
same,"Estimated dose, Liver","Male n=4, mean±SD",0.0419±0.0082 mGy/MBq
same,"Estimated dose, Lungs","Male n=4, mean±SD",0.0363±0.0193 mGy/MBq
same,"Estimated dose, Osteogenic cells","Male n=4, mean±SD",0.00825±0.00031 mGy/MBq
same,"Estimated dose, Pancreas","Male n=4, mean±SD",0.0527±0.0676 mGy/MBq
same,"Estimated dose, Prostate","Male n=4, mean±SD",0.0102±0.0003 mGy/MBq
same,"Estimated dose, Rectum","Male n=4, mean±SD",0.0101±0.0005 mGy/MBq
same,"Estimated dose, Red marrow","Male n=4, mean±SD",0.0101±0.0005 mGy/MBq
same,"Estimated dose, Right colon","Male n=4, mean±SD",0.0141±0.0010 mGy/MBq
same,"Estimated dose, Salivary Glands","Male n=4, mean±SD",0.00791±0.0003 mGy/MBq
same,"Estimated dose, Small intestine","Male n=4, mean±SD",0.0341±0.0169 mGy/MBq
same,"Estimated dose, Spleen","Male n=4, mean±SD",0.0508±0.0194 mGy/MBq
same,"Estimated dose, Stomach wall","Male n=4, mean±SD",0.0163±0.0029 mGy/MBq
same,"Estimated dose, Testes","Male n=4, mean±SD",0.00684±0.00028 mGy/MBq
same,"Estimated dose, Thymus","Male n=4, mean±SD",0.0316±0.0122 mGy/MBq
same,"Estimated dose, Thyroid","Male n=4, mean±SD",0.0121±0.0028 mGy/MBq
same,"Estimated dose, Urinary bladder wall","Male n=4, mean±SD",0.0183±0.0073 mGy/MBq
